Our source for the IC50 values is ChEMBL document CHEMBL5584279, “New Lipophilic Hydroxamates as Promising Trypanocidal Agents: Design, Synthesis, SAR, and Conformational Behavior Studies” (ACS Med Chem Lett, 2024).

For orientation: IC50 means the concentration at which inhibition is half-maximal.

The test system of one assay is Trypanosoma brucei. The experiment in a line: Trypanocidal activity against bloodstream form of Trypanosoma brucei 221 assessed as inhibition of parasite growth incubated for 48 hrs followed by resazurin addition and measured after 16 hrs by resazurin assay. In kind it is functional, organism-based. Put shortly: (§1)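 Bloodstream-form T. brucei were cultured in vitro at pH 7.4. Growth inhibition was expressed as IC50 and IC90, the concentrations that inhibit parasite growth by 50% and 90%. Values are the mean of triplicate experiments ± SEM.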
As for `CC(C)C[C@@H]1NC2(CCCCCC2)C(=O)N(CC(=O)NO)C1=O`, the IC50 turned out to be 99 nM.

A further assay concerns Trypanosoma brucei. The experiment in a line: Trypanocidal activity against bloodstream form of Trypanosoma brucei assessed as inhibition of parasite growth. It is filed as functional, organism-based. Put shortly: as §1
Turning to `CC1(c2ccc(F)cc2)NCC(=O)N(CC(=O)NO)C1=O` (stereo not drawn), the IC50 amounted to 19100 nM.

For the compound `CN1CC(=O)N(CC(=O)NO)C(=O)C1(C)c1ccc([N+](=O)[O-])cc1` (stereo not drawn), the IC50 came to 1220 nM.

Turning to `CCCC1(c2ccccc2)C(=O)N(CC(=O)NO)C(=O)CN1C` (stereo not drawn), the concentration for half-maximal inhibition (IC50) worked out at 1770 nM.

With `CN1CC(=O)N(CC(=O)NO)C(=O)C1(C)c1ccc(F)cc1` (stereo not drawn), the IC50 was 8160 nM.

As for `CCCN1CC(=O)N(CC(=O)NO)C(=O)C1(C)c1ccccc1` (stereo not drawn), the concentration for half-maximal inhibition (IC50) was found to be 470 nM.

Take `CC1(c2ccc([N+](=O)[O-])cc2)NCC(=O)N(CC(=O)NO)C1=O` (stereo not drawn): the IC50 was 11700 nM.

On to `CCCCN1CC(=O)N(CC(=O)NO)C(=O)C1(C)c1ccccc1` (stereo not drawn), for which the IC50 came out at 630 nM.

`CN1CC(=O)N(CC(=O)NO)C(=O)C1(C)c1ccccc1` (stereo not drawn): the 50% inhibitory concentration (IC50) came out at 590 nM.

Turning to `CCCCC1(c2ccccc2)NCC(=O)N(CC(=O)NO)C1=O` (stereo not drawn), the half-maximal inhibitory concentration (IC50) was 1720 nM.

On to `CCCC1(c2ccccc2)NCC(=O)N(CC(=O)NO)C1=O` (stereo not drawn), for which the 50% inhibitory concentration (IC50) came to 7250 nM.

Turning to `CCCCC1(c2ccccc2)C(=O)N(CC(=O)NO)C(=O)CN1C` (stereo not drawn), the IC50 was 2650 nM.

Consider `CC1(c2ccccc2)NCC(=O)N(CC(=O)NO)C1=O` (stereo not drawn), for which the IC50 was found to be 6970 nM.
